This is an account of results in ChEMBL document CHEMBL3804777, “Identification and Preclinical Pharmacology of BMS-986104: A Differentiated S1P1 Receptor Modulator in Clinical Trials” (ACS Med Chem Lett, 2016).

The nature of data set [1]: Drug metabolism in BALB/c mouse whole blood assessed as whole blood phosphate area ratio at 10 uM after 4 hrs by LC/MS/MS analysis. Format: ADME, tissue-based. The gist of the method: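 Mouse whole blood incubated with the amino-alcohol prodrug; phosphorylated product measured by LC/MS/MS after 4 h to give the relative extent of phosphate ester formation.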
The test system of data set [2] is Mus musculus. In words: Reduction of blood lymphocyte level in BALB/c mouse at 1 mg/kg administered through oral gavage after 24 hrs by hematology analysis. Set-up: scale not given: the % may be the effect or the level left. It counts as functional. An outline of the steps:
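Mice given a single oral 1 mg/kg dose; circulating lymphocytes counted 24 h later as the pharmacodynamic marker.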

In data set [3] the test system is Mus musculus. In words: Reduction in lymphocyte level in BALB/c mouse assessed as blood lymphocyte level at 10 mg/kg, po after 24 hrs by hematology analysis (reference value: 5.13 to 8.02 10^3/mm3). Format: functional.
Data set [4] has as its system Mus musculus. In words: Reduction in Ifit1 gene expression in SCID mouse with CD45RBhiCD4+ T-cell transfer-induced colitis model of inflammatory bowel disease at 5 mg/kg, po dosed every other day for 5 weeks by RT-PCR method. It counts as functional. The conditions noted are these: 840 h. An outline of the steps: (§1)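 CD45RBhiCD4+ T-cell transfer colitis in mice; oral alternate-day dosing for 5 weeks, compared with vehicle. Read-outs: body weight, colon length, histological colon inflammation and tissue damage, and colon gene expression by RT-PCR (IFN-γ, IL-2, CD4, B220, CD11b, Fcgr4, Ifit1, OASL2).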

Data set [5] deals with Mus musculus. In words: Reduction in lymphocyte level in BALB/c mouse assessed as blood lymphocyte level at 0.5 mg/kg, po after 24 hrs by hematology analysis (reference value: 5.13 to 8.02 10^3/mm3). Format: functional.
The test system of data set [6] is Mus musculus. In words: Reduction in IL2 gene expression in SCID mouse with CD45RBhiCD4+ T-cell transfer-induced colitis model of inflammatory bowel disease at 5 mg/kg, po dosed every other day for 5 weeks by RT-PCR method. Format: functional. The conditions noted are these: 840 h. An outline of the steps: as §1
Data set [7] relates to Mus musculus. Briefly: Reduction in OASL2 gene expression in SCID mouse with CD45RBhiCD4+ T-cell transfer-induced colitis model of inflammatory bowel disease at 5 mg/kg, po dosed every other day for 5 weeks by RT-PCR method. Format: functional. The conditions noted are these: 840 h. An outline of the steps: as §1
Data set [8] concerns Mus musculus. Briefly: Pulmonary toxicity in BALB/c mouse assessed as BAL protein levels at 30 mg/kg, po after 24 by hematology analysis (reference value: 8.2 to 8.3 mg/dL). The conditions noted are these: in vivo. It counts as organism-based.
Data set [9] relates to Mus musculus. Briefly: Reduction in IFNgamma gene expression in SCID mouse with CD45RBhiCD4+ T-cell transfer-induced colitis model of inflammatory bowel disease at 5 mg/kg, po dosed every other day for 5 weeks by RT-PCR method. It counts as functional. The conditions noted are these: 840 h. An outline of the steps:
as §1

Data set [10] relates to Mus musculus. Briefly: Reduction in body weight loss in SCID mouse with CD45RBhiCD4+ T-cell transfer-induced colitis model of inflammatory bowel disease at 1 mg/kg, po dosed daily for 5 weeks. It counts as functional, organism-based. The gist of the method: (§2)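 CD45RBhiCD4+ T-cell transfer colitis in mice; oral dosing at 1 mg/kg/day for 5 weeks, compared with vehicle. Read-outs: body weight, colon length, and colon gene expression by RT-PCR (IFN-γ, IL-2, CD4, B220, CD11b, Fcgr4, Ifit1, OASL2).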

Data set [11] has as its system Mus musculus. Briefly: Reduction in B220 gene expression in SCID mouse with CD45RBhiCD4+ T-cell transfer-induced colitis model of inflammatory bowel disease at 5 mg/kg, po dosed every other day for 5 weeks by RT-PCR method. It counts as functional. The conditions noted are these: 840 h. The gist of the method: as §1
The subject of data set [12] is Mus musculus. Briefly: Pulmonary toxicity in BALB/c mouse assessed as BAL protein levels at 0.5 mg/kg, po after 24 by hematology analysis (reference value: 8.2 to 8.3 mg/dL). It counts as organism-based. The conditions noted are these: in vivo.
Data set [13] deals with Mus musculus. Briefly: Reduction in CD11b gene expression in SCID mouse with CD45RBhiCD4+ T-cell transfer-induced colitis model of inflammatory bowel disease at 5 mg/kg, po dosed every other day for 5 weeks by RT-PCR method. Format: functional. The conditions noted are these: 840 h. The gist of the method:
as §1

Data set [14] concerns Mus musculus. In words: Induction of colon length shortening in SCID mouse with CD45RBhiCD4+ T-cell transfer-induced colitis model of inflammatory bowel disease at 1 mg/kg, po dosed daily for 5 weeeks. It counts as functional, organism-based. An outline of the steps:
as §2

The test system of data set [15] is Mus musculus. Briefly: Reduction in Fcgr4 gene expression in SCID mouse with CD45RBhiCD4+ T-cell transfer-induced colitis model of inflammatory bowel disease at 5 mg/kg, po dosed every other day for 5 weeks by RT-PCR method. Format: functional. The conditions noted are these: 840 h. An outline of the steps:
as §1

The subject of data set [16] is Mus musculus. In words: Reduction in lymphocyte level in BALB/c mouse assessed as blood lymphocyte level at 30 mg/kg, po after 24 hrs by hematology analysis (reference value: 5.13 to 8.02 10^3/mm3). Format: functional.
For data set [17], the system named is Mus musculus. In words: Pulmonary toxicity in BALB/c mouse assessed as BAL protein levels at 10 mg/kg, po after 24 by hematology analysis (reference value: 8.2 to 8.3 mg/dL). Format: organism-based. The conditions noted are these: in vivo.
Data set [18] has as its system Mus musculus. In words: Reduction in CD4 gene expression in SCID mouse with CD45RBhiCD4+ T-cell transfer-induced colitis model of inflammatory bowel disease at 5 mg/kg, po dosed every other day for 5 weeks by RT-PCR method. The conditions noted are these: 840 h. Format: functional. An outline of the steps: as §1
For data set [19], the system named is Heart. Briefly: Toxicity in guinea pig heart assessed as third degree AV block at 300 nM after 10 mins by ECG analysis. The conditions noted are these: 0.3 µM. Format: tissue-based, Cavia porcellus. An outline of the steps: (§3)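 Isolated guinea pig hearts perfused with the phosphate at the stated concentrations; ventricular rate and atrioventricular conduction (third-degree AV block) monitored.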

Data set [20] deals with Heart. In words: Toxicity in guinea pig heart assessed as reduction in ventricular rate at 100 nM after 10 mins by ECG analysis. Format: tissue-based, Cavia porcellus, Cardiac ventricle. The conditions noted are these: 0.1 µM. The gist of the method:
as §3

What is called inhibition in vivo is how much of the control response was suppressed.

Activity calls are given as the source filed them. No cut-off for these calls is given here.

As to `CCCCCCC1CCc2cc(C3CCC(N)(CO)C3)ccc2C1` (stereo in doubt; 3e), the Ratio in data set [1] was determined as 0.03.
As for `CCCCCCC1CCc2cc(C3CCC(N)(CO)C3)ccc2C1` (stereo in doubt; 3f), the Activity in data set [2] is listed as 80%. In addition, in data set [1], the Ratio was 0.6.
Consider `CCCCCCC1CCc2cc(C3CCC(N)(CO)C3)ccc2C1` (stereo in doubt; 3g), for which the Ratio in [1] is given as 0.02.
For `CCCCCCC1CCc2cc(C3CCC(N)(CO)C3)ccc2C1` (stereo in doubt; 3h), in data set [2], the Activity turned out to be 60%. Further, the Ratio in data set [1] came out at 0.17.
Consider `CCCCCCCCc1ccc(CCC(N)(CO)CO)cc1` [FINGOLIMOD], for which the Activity in data set [3] is 0.92 ×10³ /mm3; in data set [5] it was 1.28 ×10³ /mm3; in [8], 71 mg/dL; in [12] it was 7.5 mg/dL; in [16], 0.29 ×10³ /mm3; in data set [17] it was 34.2 mg/dL. Also, the inhibition in vivo at 5 mg/kg turned out to be 16% in [4]; 68% in data set [6]; 7% in data set [7]; 30% in [9]; 55% in [11]; 45% in [13]. Moreover, the inhibition in vivo at 5 mg/kg in data set [15] turned out to be 25%; in data set [18] it was 60%. Besides, in [10], the inhibition entry was “Active”. In addition, the result in data set [14] was Active.
As to `CCc1cc(/C(C)=N/OCc2ccc(C3CCCCC3)c(C(F)(F)F)c2)ccc1CN1CC(C(=O)O)C1` [SIPONIMOD], the Activity entry in [19] and in data set [20] was “Toxic” each time.
